The Ki is the dissociation constant of the complex between target and ligand, obtained from inhibition or displacement. In general, EC50 refers to the concentration at which the effect is half-maximal.

Series [1] deals with Apoptosis regulator Bcl-2 (Homo sapiens, UniProt P10415). Description: Binding affinity to Bcl-2 (unknown origin) assessed as dissociation constant incubated for 1 hrs by TR-FRET assay.
In the next series the target is Bcl-2-like protein 1 (Homo sapiens, UniProt Q07817). In words: Binding affinity to Bcl-xl (unknown origin) assessed as dissociation constant incubated for 1 hrs by TR-FRET assay. On the technique in general: Time-resolved FRET reads energy transfer from a long-lived donor to a nearby acceptor.
Bcl-2-like protein 1, sequence (Q07817 whole entry): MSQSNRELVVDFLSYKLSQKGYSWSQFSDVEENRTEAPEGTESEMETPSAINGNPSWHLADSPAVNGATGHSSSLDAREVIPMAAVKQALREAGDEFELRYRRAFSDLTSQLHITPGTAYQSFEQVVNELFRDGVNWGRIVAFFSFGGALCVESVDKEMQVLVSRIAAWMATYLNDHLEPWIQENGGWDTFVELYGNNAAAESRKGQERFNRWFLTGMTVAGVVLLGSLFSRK
The target of series [2] is Induced myeloid leukemia cell differentiation protein Mcl-1 (Homo sapiens, UniProt Q07820). Description: Binding affinity to MCL-1 (unknown origin) assessed as dissociation constant incubated for 1 hrs by TR-FRET assay.
Induced myeloid leukemia cell differentiation protein Mcl-1, sequence (Q07820 whole entry): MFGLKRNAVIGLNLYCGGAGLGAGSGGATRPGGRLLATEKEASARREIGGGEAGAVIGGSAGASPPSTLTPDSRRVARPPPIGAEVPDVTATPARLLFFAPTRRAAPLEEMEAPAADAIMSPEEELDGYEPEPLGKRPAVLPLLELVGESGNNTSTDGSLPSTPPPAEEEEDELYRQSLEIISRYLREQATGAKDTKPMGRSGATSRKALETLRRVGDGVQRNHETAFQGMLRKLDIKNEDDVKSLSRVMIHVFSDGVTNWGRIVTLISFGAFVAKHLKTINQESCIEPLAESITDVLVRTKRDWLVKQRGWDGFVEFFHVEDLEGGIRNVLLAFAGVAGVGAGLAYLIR
The next series addresses T1, Bcl-2-like protein 2 (Homo sapiens, UniProt Q92843).
T1 sequence (Q92843 whole entry): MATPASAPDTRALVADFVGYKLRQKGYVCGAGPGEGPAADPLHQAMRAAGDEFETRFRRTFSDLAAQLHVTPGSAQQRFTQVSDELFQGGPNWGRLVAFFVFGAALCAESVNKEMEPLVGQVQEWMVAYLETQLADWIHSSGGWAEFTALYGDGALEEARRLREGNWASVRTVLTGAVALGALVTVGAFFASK
In words: Binding affinity to BCL-W (unknown origin) assessed as dissociation constant incubated for 1 hrs by TR-FRET assay.

The subject of another series is MOLT-4. In words: Antiproliferative activity against Bcl-xl dependent human MOLT-4 cells assessed as reduction in cell viability by measuring effect concentration by CellTiter-Glo reagent based assay. In kind it is functional.
Series [3] can be described thus: Toxicity in Sprague-Dawley rat assessed as inhibition of granulopoiesis by measuring reduction in neutrophil count at 50 mg/kg, po administered daily for 5 days measured on day 6 by microscopic analysis relative to control. Type of series: organism-based. More on the design: scale not given: the % may be the effect or the level left. As to conditions: in vivo, 144 h, time 6 day. Summed up:
(§1)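 Male Sprague-Dawley rats, n = 10 per group: docetaxel 5 mg/kg i.v. once, or oral inhibitor daily for 5 days (30, 50 or 7 mg/kg depending on agent), alone or combined with docetaxel, against vehicles. Total neutrophil and platelet counts in blood collected on day 6; Tukey-Kramer test versus vehicle.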

Series [4] can be described thus: Toxicity in Sprague-Dawley rat assessed as inhibition of granulopoiesis by measuring reduction in neutrophil count at 50 mg/kg, po administered daily for 5 days measured on day 6 in presence of docetaxel by microscopic analysis relative to control. In kind it is organism-based. As to conditions: in vivo, 144 h, time 6 day. Summed up: as §1
A short description of series [5]: Toxicity in Sprague-Dawley rat assessed as inhibition of […] by measuring reduction in circulating platelets at 50 mg/kg, po administered daily for 5 days and measured on day 6 by microscopic analysis. In kind it is organism-based. The following applies: in vivo, 144 h, time 6 day. Summed up: as §1
A short description of series [6]: Toxicity in Sprague-Dawley rat assessed as inhibition of granulopoiesis by measuring reduction in neutrophil count at 30 mg/kg, po administered daily for 5 days measured on day 6 by microscopic analysis relative to control. In kind it is organism-based. Also noted: scale not given: the % may be the effect or the level left. The following applies: in vivo, 144 h, time 6 day. Summed up: as §1

The nature of series [7]: Toxicity in Sprague-Dawley rat assessed as inhibition of granulopoiesis by measuring reduction in neutrophil count at 30 mg/kg, po administered daily for 5 days measured on day 6 in the presence of docetaxel by microscopic analysis relative to control. In kind it is organism-based. As to conditions: in vivo, 144 h, time 6 day. Summed up: as §1
Series [8] in a line: Toxicity in Sprague-Dawley rat assessed as inhibition of […] by measuring reduction in circulating platelets at 30 mg/kg, po administered daily for 5 days and measured on day 6 by microscopic analysis. Type of series: organism-based. As to conditions: in vivo, 144 h, time 6 day. Summed up:
as §1

Apoptosis regulator Bcl-2, sequence (P10415 whole entry): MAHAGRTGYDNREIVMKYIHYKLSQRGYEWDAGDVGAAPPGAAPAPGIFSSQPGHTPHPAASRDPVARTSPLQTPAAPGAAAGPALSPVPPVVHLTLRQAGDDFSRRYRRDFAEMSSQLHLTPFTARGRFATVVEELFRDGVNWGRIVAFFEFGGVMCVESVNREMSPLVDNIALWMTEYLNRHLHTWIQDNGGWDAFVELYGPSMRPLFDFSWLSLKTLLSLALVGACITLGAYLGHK

Consider `CO[C@H]1CC[C@H](CNc2ccc(S(=O)(=O)NC(=O)c3ccc(N4CCN(CC5=C(c6ccc(Cl)cc6)CC(C)(C)CC5)CC4)cc3Oc3cnc4[nH]ccc4c3)cc2[N+](=O)[O-])CC1` [A-1211212], for which the Ki in series [1] is less than 0.01 nM; at Bcl-2-like protein 1, 14 nM; in series [2], more than 444 nM; on Bcl-2-like protein 2 it was 852 nM. Moreover, the EC50 with MOLT-4 is more than 5000 nM. Besides, the Activity in series [3] is 41%; in [4] it was “Toxic”; in series [5], “Non-Toxic”.
As to `CC1(C)CCC(CN2CCN(c3ccc(C(=O)NS(=O)(=O)c4ccc(N[C@H](CCN5CCOCC5)CSc5ccccc5)c(S(=O)(=O)C(F)(F)Cl)c4)cc3)CC2)=C(c2ccc(Cl)cc2)C1`, the Ki in series [1] was 0.048 nM; on Bcl-2-like protein 1, 0.463 nM; in series [2], more than 3900 nM; on Bcl-2-like protein 2, 2 nM. Also, the EC50 with MOLT-4 stood at 134 nM. Also, the Activity is listed as 41% in series [6], “Toxic” in series [7] and “Toxic” in series [8].
